{"data": "Measured values gathered from unrelated publications", "target": "Serine/threonine-protein kinase haspin (HASPIN, Homo sapiens, UniProt Q8TF76)", "Sequence (Q8TF76 1-798, as in one of the studies)": "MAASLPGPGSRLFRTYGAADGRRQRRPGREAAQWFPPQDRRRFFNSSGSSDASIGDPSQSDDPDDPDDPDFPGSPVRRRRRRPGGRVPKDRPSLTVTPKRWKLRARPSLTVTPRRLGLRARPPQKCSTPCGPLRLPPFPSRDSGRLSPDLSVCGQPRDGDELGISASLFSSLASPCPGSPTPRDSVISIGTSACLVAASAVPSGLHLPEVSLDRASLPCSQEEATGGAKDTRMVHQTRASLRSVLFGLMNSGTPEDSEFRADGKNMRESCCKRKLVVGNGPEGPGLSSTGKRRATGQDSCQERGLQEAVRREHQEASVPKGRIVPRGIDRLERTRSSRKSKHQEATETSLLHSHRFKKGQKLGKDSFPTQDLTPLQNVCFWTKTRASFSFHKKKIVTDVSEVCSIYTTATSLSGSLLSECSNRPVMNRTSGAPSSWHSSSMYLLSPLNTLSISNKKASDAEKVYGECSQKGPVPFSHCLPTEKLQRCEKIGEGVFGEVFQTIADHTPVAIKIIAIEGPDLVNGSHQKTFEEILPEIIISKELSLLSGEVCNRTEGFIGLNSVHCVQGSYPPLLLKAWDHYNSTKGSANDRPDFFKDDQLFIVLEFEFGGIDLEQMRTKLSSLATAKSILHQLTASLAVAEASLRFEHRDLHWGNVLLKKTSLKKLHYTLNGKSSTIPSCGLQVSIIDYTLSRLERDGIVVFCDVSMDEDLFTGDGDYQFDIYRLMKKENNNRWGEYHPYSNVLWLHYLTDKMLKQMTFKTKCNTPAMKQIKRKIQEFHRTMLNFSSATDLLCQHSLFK", "note": "Protocols differ between the studies behind these lines."}
{"Structure (SMILES)": "O=C(c1ccc(Nc2ncc(Cl)c(-c3ccc(Cl)s3)n2)cc1)N1CCC(N2CCCC2)CC1", "read-out": "binding", "method": "competition with immobilised ligand", "concentration": "1 µM", "remaining binding": "39%"}
{"Structure (SMILES)": "CC1CCCN1c1nccc(-c2cnn3ncccc23)n1 (stereo not shown)", "read-out": "binding", "concentration": "1 µM", "remaining binding": "21%"}
{"Structure (SMILES)": "O=C(Nc1cnc(Oc2ccc(F)cc2)nc1)N1CCc2ncccc2[C@@H]1c1ccc(F)cc1", "read-out": "cell-free assay", "method": "competition with immobilised ligand", "concentration": "1 µM", "remaining binding": "93%"}
{"Structure (SMILES)": "C=CC(=O)N1CCC(C(=O)NCC(=O)N2CCN(c3nc(-c4cnc(N)nc4C(F)F)nc(N4CCOCC4)n3)CC2)CC1", "read-out": "binding", "method": "competition with immobilised ligand", "concentration": "1 µM", "remaining binding": "75%"}
{"Structure (SMILES)": "CS(=O)(=O)N1CCCC(NC(=O)[C@H](CCC2CCCCC2)NC(=O)c2ccc(CNc3ncnc4c3nnn4-c3ccccc3)cc2)C1 (stereo partly shown)", "read-out": "cell-free assay", "method": "competition with immobilised ligand", "concentration": "0.1 µM", "remaining binding": "100%"}
{"Structure (SMILES)": "C[C@@H]1CCN(c2nccc(-c3cnn4ncccc34)n2)C1", "read-out": "binding", "concentration": "1 µM", "remaining binding": "2%"}
{"Structure (SMILES)": "Cn1nc(C(F)(F)F)cc1-c1cnc(N2CCc3cc(S(=O)(=O)Nc4c(F)cc(Cl)cc4F)cc(N4CCCC4=O)c32)nc1", "read-out": "cell-free assay", "method": "competition with immobilised ligand", "concentration": "1 µM", "remaining binding": "68%"}
{"Structure (SMILES)": "COc1cnc(Nc2cccc(S(N)(=O)=O)c2)nc1N1CCN(c2ccccc2)CC1", "read-out": "binding", "method": "competition with immobilised ligand", "concentration": "1 µM", "remaining binding": "82%"}
{"Structure (SMILES)": "CN(c1nccc(-c2cnn3ncccc23)n1)C1CC1", "read-out": "binding", "concentration": "1 µM", "remaining binding": "18%"}
{"Structure (SMILES)": "O=C(NCC1CCOCC1)c1n[nH]cc1NC(=O)c1c(F)cccc1F", "read-out": "binding", "method": "competition with immobilised ligand", "concentration": "1 µM", "remaining binding": "88%"}
{"Structure (SMILES)": "CC(=O)N1CCC(c2ccc(C(=O)NC3=NCCN3)cc2C(F)(F)F)CC1", "read-out": "cell-free assay", "method": "competition with immobilised ligand", "concentration": "1 µM", "remaining binding": "78%"}
{"Structure (SMILES)": "COc1cnc(Nc2cccc(S(N)(=O)=O)c2)nc1N1CCN(c2ccccc2)C(=O)C1", "read-out": "binding", "method": "competition with immobilised ligand", "concentration": "1 µM", "remaining binding": "89%"}
{"Structure (SMILES)": "COc1ncc2cc3ccccc3nc2c1C#N", "read-out": "cell-free assay", "method": "competition with immobilised ligand", "concentration": "5 µM", "remaining binding": "51%"}
{"Structure (SMILES)": "COc1ccc2cc(OCC3(C(=O)O)CN(C(=O)c4ccc(F)cc4)C3)ccc2c1", "read-out": "cell-free assay", "method": "competition with immobilised ligand", "concentration": "1 µM", "remaining binding": "100%"}
{"Structure (SMILES)": "COc1ccnn2ncc(-c3ccnc(N(C)C)n3)c12", "read-out": "binding", "concentration": "1 µM", "remaining binding": "1.8%"}
{"Structure (SMILES)": "O=C(NCCCN1CCOCC1)c1ccc(Nc2nccc(-c3cc4ccccc4s3)n2)cc1", "read-out": "binding", "method": "competition with immobilised ligand", "concentration": "1 µM", "remaining binding": "80%"}
{"Structure (SMILES)": "c1cnn2ncc(-c3ccnc(N4CCC45COC5)n3)c2c1", "read-out": "binding", "concentration": "1 µM", "remaining binding": "0.6%"}
{"Structure (SMILES)": "O=C(NCCCN1CCOCC1)c1ccc(Nc2ncc(Cl)c(-c3ccc(Cl)s3)n2)cc1", "read-out": "binding", "method": "competition with immobilised ligand", "concentration": "1 µM", "remaining binding": "51%"}
{"Structure (SMILES)": "Cc1cc(NC(=O)c2cccc(S(F)(F)(F)(F)F)c2)cc(-n2ccn3nc(-c4cccnc4)cc23)c1", "read-out": "cell-free assay", "method": "competition with immobilised ligand", "concentration": "1 µM", "remaining binding": "70.9%"}
{"Structure (SMILES)": "N[C@@H]1CCN(c2nccc(-c3cnn4ncccc34)n2)C1", "read-out": "binding", "concentration": "1 µM", "remaining binding": "2.5%"}
{"Structure (SMILES)": "NS(=O)(=O)c1cc(NC(=O)Cc2ccccc2)ccc1Oc1cccc(Cl)c1", "read-out": "cell-free assay", "method": "competition with immobilised ligand", "concentration": "1 µM", "remaining binding": "100%"}
{"Structure (SMILES)": "CN(C)c1ncc(F)c(-c2cnn3ncccc23)n1", "read-out": "binding", "concentration": "1 µM", "remaining binding": "37%"}
